Experimental data published in the M2OR odorant receptor database.

Assays:
Settings in all cases: stereoisomer not certain
UniProt B2RVX8 = target: T1, UniProt B2RVX8
T1 sequence (whole entry): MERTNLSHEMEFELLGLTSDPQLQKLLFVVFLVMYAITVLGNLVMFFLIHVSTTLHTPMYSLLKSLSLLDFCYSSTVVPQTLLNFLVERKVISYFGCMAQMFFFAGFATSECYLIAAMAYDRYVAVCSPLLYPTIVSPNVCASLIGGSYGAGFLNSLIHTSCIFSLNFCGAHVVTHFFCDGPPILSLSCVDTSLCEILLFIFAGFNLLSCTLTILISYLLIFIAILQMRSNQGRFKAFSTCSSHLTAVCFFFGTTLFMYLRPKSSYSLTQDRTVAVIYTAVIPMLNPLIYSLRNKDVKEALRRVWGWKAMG
Outline: (§1)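 Each entry records the cell line, G-protein, co-transfected protein and tags used. Methods varied with the source, often transient luciferase assays in mammalian cell lines. A receptor–molecule pair is called responsive (active) if the original authors judged its signal statistically different from baseline and non-responsive (inactive) otherwise.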

UniProt E9PVX1 = target: T2, UniProt E9PVX1
T2 sequence (whole entry): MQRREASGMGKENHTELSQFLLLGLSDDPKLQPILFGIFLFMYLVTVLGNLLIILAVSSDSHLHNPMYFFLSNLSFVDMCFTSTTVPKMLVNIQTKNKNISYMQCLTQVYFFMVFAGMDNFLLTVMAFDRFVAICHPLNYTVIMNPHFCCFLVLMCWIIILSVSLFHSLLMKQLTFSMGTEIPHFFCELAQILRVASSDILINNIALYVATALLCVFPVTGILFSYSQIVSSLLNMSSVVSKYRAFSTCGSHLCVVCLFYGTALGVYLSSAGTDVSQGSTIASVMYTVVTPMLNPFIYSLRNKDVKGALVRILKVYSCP
Outline: as §1

UniProt E9PZ66 = target: T3, UniProt E9PZ66
T3 sequence (whole entry): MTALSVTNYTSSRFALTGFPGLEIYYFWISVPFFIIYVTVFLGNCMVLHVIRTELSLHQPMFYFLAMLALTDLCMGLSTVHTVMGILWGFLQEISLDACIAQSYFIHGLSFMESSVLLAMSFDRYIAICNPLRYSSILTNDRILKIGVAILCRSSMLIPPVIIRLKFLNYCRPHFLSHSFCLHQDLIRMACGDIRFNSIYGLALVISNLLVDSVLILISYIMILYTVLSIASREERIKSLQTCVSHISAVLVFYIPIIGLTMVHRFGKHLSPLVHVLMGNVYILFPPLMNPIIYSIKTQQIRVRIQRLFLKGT
Outline: as §1

UniProt E9Q4X7 = target: T4, UniProt E9Q4X7
T4 sequence (whole entry): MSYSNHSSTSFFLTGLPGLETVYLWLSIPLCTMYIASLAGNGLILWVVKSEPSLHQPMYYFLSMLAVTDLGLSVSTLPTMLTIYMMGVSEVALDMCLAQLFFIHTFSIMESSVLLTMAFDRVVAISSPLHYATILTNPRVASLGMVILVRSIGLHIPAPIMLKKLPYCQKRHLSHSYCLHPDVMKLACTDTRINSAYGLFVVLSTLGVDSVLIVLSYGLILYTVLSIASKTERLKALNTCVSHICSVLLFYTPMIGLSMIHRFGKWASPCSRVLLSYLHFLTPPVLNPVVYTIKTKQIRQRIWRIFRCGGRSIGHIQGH
Outline: as §1

UniProt E9Q546 = target: T5, UniProt E9Q546
T5 sequence (whole entry): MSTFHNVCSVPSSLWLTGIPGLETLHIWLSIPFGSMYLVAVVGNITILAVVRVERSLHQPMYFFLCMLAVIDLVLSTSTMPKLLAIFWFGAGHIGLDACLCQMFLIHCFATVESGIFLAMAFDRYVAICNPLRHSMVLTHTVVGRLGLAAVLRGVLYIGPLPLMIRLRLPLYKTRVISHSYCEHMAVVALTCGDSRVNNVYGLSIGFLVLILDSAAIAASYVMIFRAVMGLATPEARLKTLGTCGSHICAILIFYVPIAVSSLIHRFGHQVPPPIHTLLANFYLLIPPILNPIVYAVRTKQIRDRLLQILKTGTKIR
Outline: as §1

UniProt E9Q6Z7 = target: T6, UniProt E9Q6Z7
T6 sequence (whole entry): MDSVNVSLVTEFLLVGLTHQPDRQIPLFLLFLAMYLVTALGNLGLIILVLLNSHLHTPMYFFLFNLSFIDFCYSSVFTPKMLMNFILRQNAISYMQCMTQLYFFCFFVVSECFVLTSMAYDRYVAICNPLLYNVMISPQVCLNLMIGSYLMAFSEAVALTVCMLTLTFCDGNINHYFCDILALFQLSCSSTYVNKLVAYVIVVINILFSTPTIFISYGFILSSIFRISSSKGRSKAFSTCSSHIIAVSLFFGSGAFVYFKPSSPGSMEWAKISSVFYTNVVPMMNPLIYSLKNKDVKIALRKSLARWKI
Outline: as §1

UniProt K7N609 = target: T7, UniProt K7N609
T7 sequence (whole entry): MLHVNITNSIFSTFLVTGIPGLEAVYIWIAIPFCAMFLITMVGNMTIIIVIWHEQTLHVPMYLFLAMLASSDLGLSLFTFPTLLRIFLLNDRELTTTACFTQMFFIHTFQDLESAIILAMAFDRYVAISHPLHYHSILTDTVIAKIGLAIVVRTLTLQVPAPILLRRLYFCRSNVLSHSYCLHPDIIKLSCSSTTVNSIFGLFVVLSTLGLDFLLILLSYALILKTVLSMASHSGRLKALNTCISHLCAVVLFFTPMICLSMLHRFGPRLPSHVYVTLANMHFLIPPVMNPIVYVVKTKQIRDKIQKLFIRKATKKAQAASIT
Outline: as §1

UniProt L7MU75 = target: T8, UniProt L7MU75
T8 sequence (whole entry): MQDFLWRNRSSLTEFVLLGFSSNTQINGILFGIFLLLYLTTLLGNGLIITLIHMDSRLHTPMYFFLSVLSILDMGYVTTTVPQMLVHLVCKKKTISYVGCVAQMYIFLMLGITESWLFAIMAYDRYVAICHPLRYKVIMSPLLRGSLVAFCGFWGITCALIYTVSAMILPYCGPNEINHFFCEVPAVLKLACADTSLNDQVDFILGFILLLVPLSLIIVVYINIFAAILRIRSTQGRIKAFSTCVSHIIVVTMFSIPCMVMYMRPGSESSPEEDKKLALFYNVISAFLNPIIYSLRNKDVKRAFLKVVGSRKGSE
Outline: as §1

UniProt L7N210 = target: T9, UniProt L7N210
T9 sequence (whole entry): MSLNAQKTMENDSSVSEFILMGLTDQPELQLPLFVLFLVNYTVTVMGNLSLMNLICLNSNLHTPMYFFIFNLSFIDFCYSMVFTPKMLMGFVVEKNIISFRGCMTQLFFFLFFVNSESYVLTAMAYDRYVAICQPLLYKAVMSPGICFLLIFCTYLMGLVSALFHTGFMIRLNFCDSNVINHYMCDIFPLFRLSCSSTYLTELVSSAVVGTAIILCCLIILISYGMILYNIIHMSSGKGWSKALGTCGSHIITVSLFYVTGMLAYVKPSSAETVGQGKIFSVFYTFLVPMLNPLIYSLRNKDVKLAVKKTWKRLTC
Outline: as §1

UniProt Q3KPB0 = target: T10, UniProt Q3KPB0
T10 sequence (whole entry): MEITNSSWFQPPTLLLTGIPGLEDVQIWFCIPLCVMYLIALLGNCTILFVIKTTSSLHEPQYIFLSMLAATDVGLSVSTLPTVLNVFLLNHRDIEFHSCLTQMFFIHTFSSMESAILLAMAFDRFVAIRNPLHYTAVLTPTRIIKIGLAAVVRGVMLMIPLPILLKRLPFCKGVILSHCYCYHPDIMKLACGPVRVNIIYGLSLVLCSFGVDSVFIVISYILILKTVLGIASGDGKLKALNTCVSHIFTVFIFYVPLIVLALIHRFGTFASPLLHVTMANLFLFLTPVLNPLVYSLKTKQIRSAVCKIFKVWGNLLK
Outline: as §1

UniProt Q3U0P3 = target: T11, UniProt Q3U0P3
T11 sequence (whole entry): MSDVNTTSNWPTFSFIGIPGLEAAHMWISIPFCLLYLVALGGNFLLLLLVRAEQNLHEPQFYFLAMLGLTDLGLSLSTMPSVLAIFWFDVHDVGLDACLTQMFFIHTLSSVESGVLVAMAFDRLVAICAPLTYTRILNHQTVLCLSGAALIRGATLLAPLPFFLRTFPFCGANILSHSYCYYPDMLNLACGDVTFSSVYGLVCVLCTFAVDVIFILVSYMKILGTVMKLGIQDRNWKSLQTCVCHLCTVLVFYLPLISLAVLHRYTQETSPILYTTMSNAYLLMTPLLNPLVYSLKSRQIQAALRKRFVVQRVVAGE
Outline: as §1

UniProt Q7TQU8 = target: T12, UniProt Q7TQU8
T12 sequence (whole entry): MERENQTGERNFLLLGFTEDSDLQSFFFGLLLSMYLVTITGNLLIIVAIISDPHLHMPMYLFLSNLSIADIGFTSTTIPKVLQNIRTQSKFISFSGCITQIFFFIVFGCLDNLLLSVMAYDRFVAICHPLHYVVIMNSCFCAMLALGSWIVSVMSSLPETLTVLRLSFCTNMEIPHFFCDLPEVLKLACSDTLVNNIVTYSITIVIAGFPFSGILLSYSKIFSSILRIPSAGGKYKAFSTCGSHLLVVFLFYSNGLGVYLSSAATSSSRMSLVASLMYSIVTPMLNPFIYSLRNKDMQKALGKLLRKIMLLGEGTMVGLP
Outline: as §1

UniProt Q7TQV4 = target: T13, UniProt Q7TQV4
T13 sequence (whole entry): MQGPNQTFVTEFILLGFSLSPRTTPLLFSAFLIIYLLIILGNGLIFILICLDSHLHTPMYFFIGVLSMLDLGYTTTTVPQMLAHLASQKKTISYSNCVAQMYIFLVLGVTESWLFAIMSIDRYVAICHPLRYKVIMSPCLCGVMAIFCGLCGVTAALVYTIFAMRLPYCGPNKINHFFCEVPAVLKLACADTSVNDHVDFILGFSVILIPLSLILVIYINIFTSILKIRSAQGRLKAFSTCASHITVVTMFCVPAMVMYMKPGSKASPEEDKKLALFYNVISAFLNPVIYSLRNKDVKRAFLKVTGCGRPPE
Outline: as §1

UniProt Q7TR71 = target: T14, UniProt Q7TR71
T14 sequence (whole entry): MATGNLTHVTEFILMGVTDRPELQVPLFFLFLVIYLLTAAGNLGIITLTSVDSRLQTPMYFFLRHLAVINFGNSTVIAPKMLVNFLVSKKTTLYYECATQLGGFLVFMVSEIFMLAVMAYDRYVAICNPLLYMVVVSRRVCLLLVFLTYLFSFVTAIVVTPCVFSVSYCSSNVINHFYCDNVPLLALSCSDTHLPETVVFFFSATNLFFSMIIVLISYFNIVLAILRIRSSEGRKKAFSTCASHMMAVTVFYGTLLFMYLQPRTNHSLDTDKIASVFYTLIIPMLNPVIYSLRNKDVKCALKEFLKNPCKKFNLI
Outline: as §1

UniProt Q7TR79 = target: T15, UniProt Q7TR79
T15 sequence (whole entry): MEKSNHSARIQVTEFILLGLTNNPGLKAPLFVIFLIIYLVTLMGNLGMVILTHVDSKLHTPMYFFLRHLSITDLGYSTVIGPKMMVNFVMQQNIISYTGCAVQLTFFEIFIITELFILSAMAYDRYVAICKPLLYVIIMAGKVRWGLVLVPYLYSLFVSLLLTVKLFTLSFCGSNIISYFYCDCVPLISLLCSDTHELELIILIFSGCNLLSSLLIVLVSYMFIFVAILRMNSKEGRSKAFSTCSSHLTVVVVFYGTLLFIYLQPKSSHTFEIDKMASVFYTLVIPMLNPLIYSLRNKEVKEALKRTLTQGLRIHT
Outline: as §1

UniProt Q7TRA3 = target: T16, UniProt Q7TRA3
T16 sequence (whole entry): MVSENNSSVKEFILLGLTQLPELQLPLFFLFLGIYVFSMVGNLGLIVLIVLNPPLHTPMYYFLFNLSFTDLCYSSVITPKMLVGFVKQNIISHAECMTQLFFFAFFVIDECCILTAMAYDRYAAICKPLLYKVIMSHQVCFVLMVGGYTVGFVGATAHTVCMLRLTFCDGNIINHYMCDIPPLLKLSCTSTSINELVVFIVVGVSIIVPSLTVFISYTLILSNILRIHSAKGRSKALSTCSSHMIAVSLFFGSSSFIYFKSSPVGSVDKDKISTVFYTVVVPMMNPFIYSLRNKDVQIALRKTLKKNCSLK
Outline: as §1

UniProt Q7TRE4 = target: T17, UniProt Q7TRE4
T17 sequence (whole entry): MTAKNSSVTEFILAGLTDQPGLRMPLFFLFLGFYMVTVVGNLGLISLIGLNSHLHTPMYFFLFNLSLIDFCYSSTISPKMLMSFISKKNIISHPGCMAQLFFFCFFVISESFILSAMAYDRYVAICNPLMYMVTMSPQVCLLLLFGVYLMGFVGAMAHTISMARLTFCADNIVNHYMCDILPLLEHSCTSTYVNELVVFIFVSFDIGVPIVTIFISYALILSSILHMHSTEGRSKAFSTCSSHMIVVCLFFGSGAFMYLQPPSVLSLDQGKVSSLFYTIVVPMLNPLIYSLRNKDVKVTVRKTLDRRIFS
Outline: as §1

Measured: odorant receptor agonist call

O=c1cc(O)c2ccccc2o1
inactive: all assays above
